The source of these data is publication PMC9939723 (Redox Biology, 2023).

For one data set, the system named is CRAB. Briefly: Checkerboard microdilution assay, antibiotic with gold complexes. The data set is classed as cell-based, Acinetobacter baumannii. Conditions: for MIC of antibiotic: antibiotic alone; for MIC of antibiotic / FIC index: CRAB; for MIC: Acinetobacter baumannii. Put shortly:
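Checkerboard in 96-well plates. Inoculum diluted per the CLSI broth microdilution method. Gold complex 0–20 μM crossed with antibiotic 0–240 μM. Growth inhibition read as OD600 on a plate reader.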
On the technique in general: Broth dilution looks for growth in wells or tubes with falling amounts of substance.

The next data set has as its target T1, purified rat liver TrxR (Rattus norvegicus, UniProt O89049).
T1 sequence (O89049 1-499): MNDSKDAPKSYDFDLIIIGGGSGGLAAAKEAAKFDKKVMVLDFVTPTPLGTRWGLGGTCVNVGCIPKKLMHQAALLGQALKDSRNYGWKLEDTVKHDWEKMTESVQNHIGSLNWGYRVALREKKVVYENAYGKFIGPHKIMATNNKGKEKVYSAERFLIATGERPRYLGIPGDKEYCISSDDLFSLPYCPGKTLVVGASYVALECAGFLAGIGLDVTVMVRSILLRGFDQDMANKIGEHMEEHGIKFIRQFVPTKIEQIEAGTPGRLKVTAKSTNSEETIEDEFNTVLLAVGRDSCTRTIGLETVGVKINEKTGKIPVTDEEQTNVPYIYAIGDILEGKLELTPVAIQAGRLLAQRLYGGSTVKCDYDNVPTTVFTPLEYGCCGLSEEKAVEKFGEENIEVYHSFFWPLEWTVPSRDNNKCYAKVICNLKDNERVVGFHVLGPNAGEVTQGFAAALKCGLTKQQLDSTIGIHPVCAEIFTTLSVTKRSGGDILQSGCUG
Conditions: read-out: IC50 purified TrxR activity; previous report ref 38; cited from earlier work.

Data set [1] concerns carbapenem-resistant Escherichia coli (BAA-2140). Nature of the data set: MIC by microbroth dilution against CREco. The data set is classed as cell-based. To be noted: 24 h incubation. Put shortly: (§1)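 Broth microdilution per CLSI guidelines in 96-well plates. Incubated 37 °C for 24 h, then read on a microplate reader.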
Data set [2] relates to carbapenem-resistant Acinetobacter baumannii (CRAB). Nature of the data set: MIC by microbroth dilution against CRAB. Type of data set: cell-based. Conditions: 24 h incubation. Put shortly:
as §1

For data set [3], the system named is vancomycin-intermediate Staphylococcus aureus (ATCC 700699). Nature of the data set: MIC by microbroth dilution against VISA. The data set is classed as cell-based. To be noted: 24 h incubation. Put shortly: as §1
The next data set deals with CRAB-induced peritonitis. Briefly: Murine peritonitis infection model. Type of data set: in vivo, BALB/c mice. Put shortly: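 Male (n = 8/group) and female (n = 12/group) BALB/c mice, 18–22 g, infected i.p. with 200 μL CRAB (1 × 10^9 cfu/mL). Single i.p. dose of 5 mg/kg given 1 h post-infection; PBS as control. Survival followed for 72 h. Experiment repeated three times.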

For data set [4], the system named is carbapenem-resistant Pseudomonas aeruginosa (BAA-2108). Briefly: MIC by microbroth dilution against CRPA. The data set is classed as cell-based. Conditions: 24 h incubation. Put shortly:
as §1

For the next data set, the system named is TrxB expression in CRAB. Nature of the data set: TrxB expression by qPCR. To be noted: 2 h. Type of data set: cell-based, Acinetobacter baumannii. Put shortly:
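Bacteria at initial OD600 0.4–0.5 exposed to compound and shaken 2 h at 37 °C. Total RNA extracted with a kit (lysis buffer, chloroform). TrxB mRNA measured by qPCR with 16S as internal control, 2^−ΔΔCt method, in triplicate.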
(Real-time PCR tracks product formation cycle by cycle.)

Data set [5] has as its system carbapenem-resistant Klebsiella pneumonia (BAA-1705). Briefly: MIC by microbroth dilution against CRKP. The data set is classed as cell-based. Conditions: 24 h incubation. Put shortly:
as §1

The target of a further data set is TrxR in CRAB (Acinetobacter baumannii, UniProt A0A0G4QN87). Briefly: Cellular TrxR activity assay. The data set is classed as cell-based. To be noted: read-out: IC50 inhibition of TrxR activity in CRAB; 2 h treatment of bacteria. Put shortly:
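Cultures at OD600 0.4–0.6 exposed to 0, 0.5, 1, 2, 5, 10, 20 μM for 2 h. Pellets washed three times in PBS and normalised to OD600 0.7 ± 0.02. TrxR assayed with a kit: NADPH-driven DTNB reduction, 2-vinylpyridine added to block GSH, activity from the rate of TNB increase at 412 nm on a plate reader.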

Several values for one entry are separate records, joined by “and”; a condition that tells them apart may be missing. Identical values can stand only once. Like-named read-outs stand apart in the source and are kept apart here.

Sequence of TrxR in CRAB (A0A0G4QN87 1-315): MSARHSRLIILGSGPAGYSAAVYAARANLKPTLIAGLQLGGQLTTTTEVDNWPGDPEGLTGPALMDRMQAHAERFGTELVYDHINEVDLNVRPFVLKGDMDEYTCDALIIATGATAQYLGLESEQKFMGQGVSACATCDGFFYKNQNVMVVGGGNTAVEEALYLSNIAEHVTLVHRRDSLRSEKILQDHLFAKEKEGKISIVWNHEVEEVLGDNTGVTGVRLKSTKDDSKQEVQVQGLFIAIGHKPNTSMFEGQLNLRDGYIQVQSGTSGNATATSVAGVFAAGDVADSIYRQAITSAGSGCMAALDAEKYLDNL

As for `C[C@@H](O)[C@H]1C(=O)N2C(C(=O)O)=C(SCCN=CN)C[C@H]12` [Imipenem], the MIC of antibiotic in the data set with CRAB is 240 µM.
With `CO/N=C(\C(=O)N[C@@H]1C(=O)N2C(C(=O)O)=C(COC(C)=O)CS[C@H]12)c1csc(N)n1` [Cefotaxime], the MIC with CRAB (read-out: MIC of cefotaxime in the presence of H7) and in the data set with CRAB (read-out: MIC of cefotaxime in the presence of H8) was 30 µM in each case. Also, the MIC of antibiotic in the data set with CRAB is 240 µM.
`CC(=O)OC[C@H]1O[C@@H]([S-])[C@H](OC(C)=O)[C@@H](OC(C)=O)[C@@H]1OC(C)=O.CCP(CC)CC.[Au+]` [Auranofin]: the IC50 (usually the concentration at which inhibition is half-maximal) at purified rat liver TrxR is 0.0826 µM; at TrxR in CRAB, 6.31 µM. For the same compound, the “MIC CREco” value in [1] was 40 μM and 27.12 μg/mL. The FIC index in the data set on CRAB (gold complex in combination with cefotaxime) was determined as 0.625; with CRAB (gold complex in combination with imipenem) it was 0.75. Besides, the “MIC CRAB” value in data set [2] is 20 μM and 13.56 μg/mL. The “MIC VISA” value in [3] was 0.34 μg/mL and 0.5 μM. Moreover, the “mice surviving to 34 h” value with CRAB-induced peritonitis (female BALB/c, n = 12, i.p. 5 mg/kg 1 h after infection) was “seven of the twelve mice”. In addition, the “mice surviving to 24 h” value in the data set with CRAB-induced peritonitis (male BALB/c, n = 8, single i.p. 5 mg/kg 1 h after infection) is listed as “four of the eight mice”. For the same compound, in data set [4], the “MIC CRPA” value is 40 μM and 27.12 μg/mL. The “expression of TrxB (mRNA)” value with TrxB expression in CRAB is on record as “no effect”. The “MIC CRKP” value in data set [5] is 40 μM and 27.12 μg/mL.
